Screens from PubChem BioAssay.
Compounds with a hit are over-represented: about 3% of the library has one in this group of screens.
Statin myotox sup – suppressors of statin myotoxicity in C2C12 myotubes, primary screen, cell-based, single point, plate reader; C2C12 myotubes + simvastatin, ATP luminescence, 48 h; scaled: DMSO 0, geranylgeraniol control 100; rescue of ATP level, % at 7.49 µM; 330,000 tested, 0.78% active;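 active = mean ATP rescue above about 67%, or every replicate alone reaching that limit, limit read from the data, passing the limit was not always enough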;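 also: myotubes were challenged with 10 µM simvastatin during compound exposure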
PGC1a acetyl inh – inhibitors of PGC1a acetylation signal, primary screen, cell-based, U2OS, AlphaScreen, inhibitor mode. AlphaScreen anti-acetyl-lysine; with virally co-expressed GCN5 acetyltransferase. AID 651687, 2012. 350,000 tested, 0.17% active. inhibition, % at 15.6 µM;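 active = every replicate shows inhibition of at least 40%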;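 also: 0% = neutral control wells and 100% = positive control wells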
S100A4 MyoIIA – inhibitors of S100A4-myosin IIA peptide binding, primary screen, biochemical, fluorescence polarization, TAMRA-MyoIIA peptide. 360,000 tested, 0.14% active. inhibition, % at 10.7 µM;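 active = mean inhibition of at least 70% across replicates, with every replicate also reaching that level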
Target sequence (P26447 whole entry, looked up): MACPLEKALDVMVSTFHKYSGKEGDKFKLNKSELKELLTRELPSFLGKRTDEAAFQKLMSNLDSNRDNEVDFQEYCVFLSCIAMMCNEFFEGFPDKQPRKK
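assay system = human S100A4 monomer with TAMRA-labelled myosin IIA peptide | also added = labelled myosin peptide probe, 5 nM | incubation = 5 min between mix addition and reading | control set = DMSO and TFP controls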
Ecoli rRNA inh – reduced GFP signal of wild-type E. coli, primary screen, bacterial rRNA inhibitor project, GFP/RFP fluorescence, OD600, single point | E. coli WT GFP vs humanized-ribosome RFP mutants, 24 h; active compounds read low; DMSO median 0, no signal -100 | GFP signal change (wild-type ribosome), % (no concentration beside the values) | 350,000 tested, 1.6% active | AID 720706, 2013;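 active = significant combined selectivity score with lowered wild-type GFP, culture density cut under 30%, mutant RFP and density less affected; inactive = any of these conditions unmet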
SIRT5 block – SIRT5 desuccinylase inhibitors, primary screen, biochemical, fluorescence imaging, single point, set 5. NAD-dependent protein deacylase sirtuin-5, mitochondrial (Homo sapiens), Q9NXA8. Purified SirT5, succinyl-peptide AMC, trypsin-coupled fluorescence. 330,000 tested, 1.1% active. inhibition, % at 15 µM. AID 652115, 2013; in the data active = inhibition above about 15%
Target sequence (Q9NXA8 whole entry, looked up): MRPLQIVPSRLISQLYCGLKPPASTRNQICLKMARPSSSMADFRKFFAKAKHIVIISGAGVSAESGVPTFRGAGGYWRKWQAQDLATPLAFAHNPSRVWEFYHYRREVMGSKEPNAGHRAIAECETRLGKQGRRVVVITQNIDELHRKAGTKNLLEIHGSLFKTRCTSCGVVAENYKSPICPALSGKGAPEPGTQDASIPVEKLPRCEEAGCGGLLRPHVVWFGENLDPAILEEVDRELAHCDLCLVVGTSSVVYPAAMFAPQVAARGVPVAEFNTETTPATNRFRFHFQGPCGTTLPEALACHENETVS
Cneo AK release – Cryptococcus neoformans cell lysis inducers, primary screen, AK release luminescence, single concentration; AID 651654, 2012; C. neoformans lysis, adenylate kinase release luminescence, 4 h; normalised: neutral wells 0, clomiphene wells 100; lysis activity, % at 15 µM; 360,000 tested, 0.2% active;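 active = mean lysis activity across replicates of at least 80%, whatever share of replicates individually reach that level; inactive = mean lysis activity below 80%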
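Material – log-phase Cryptococcus neoformans yeast cells · Input – 5 × 10^6 yeast cells/mL · Medium – fresh YPD growth medium · Doses – single compound concentration per well · Timing – static 4 h at 37 °C with compound, 1 h detection · Detection – adenylate kinase release luminescence · Read-out – signal increase indicating cell lysis · Control set – Clomiphene as positive lysis control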
Active calls of the source: *; / = not tested or not shown; + = active, no number; ! = not confirmed by another sample.

SMILES	Statin myotox sup	PGC1a acetyl inh	S100A4 MyoIIA	Ecoli rRNA inh	SIRT5 block	Cneo AK release
OCCNC(=S)Nc1ccc(Cl)c(Cl)c1	/	0.0	-1.7	-16.7	0.0	0.0
N#CC(c1ccc(Cl)cc1)c1ccc(Cl)nn1 (stereo not drawn)	106.0*	-9.8	/	/	/	-0.9
O=C(CSc1ncc(S(=O)(=O)c2ccccc2)c(=O)[nH]1)Nc1ccccc1Cl	/	-6.4	-1.6	-30.0	1.2	/
C[C@H](CO)N1C[C@H](C)[C@H](CN(C)C(=O)Nc2cc(F)ccc2F)Oc2cc(C#CC3CC3)ccc2S1(=O)=O	74.8*	-4.6	/	-2.4	/	/
CC(C)(C)S(=O)N1Cc2cc(C(=O)NCc3ccc4c(c3)OCO4)nc(-c3cccc(-c4cccc(F)c4)c3)c2[C@@H]1CCO (stereo partly drawn)	/	11.4	-21.9	4.6	2.4	/
C[C@@H]1CN([C@@H](C)CO)C(=O)CCCn2nncc2CO[C@H]1CN(C)Cc1ccc(Cl)c(Cl)c1	12.4	-4.5	0.9	8.1	16.0*!	0.1
C[C@H]1CCCCO[C@H](CN(C)Cc2ccccc2)[C@@H](C)CN([C@@H](C)CO)C(=O)c2cc(NC(=O)Nc3ccccc3)ccc2O1	/	-5.4	-15.7	6.2	-5.6	-2.2
CC(C)C[C@@H]1COc2cccc(N3CCN(Cc4ccccc4F)CC3)c2S(=O)(=O)N1	/	/	-7.3	-35.4*	-9.0	/
COc1cccc(NC(=O)CN(C)C(=O)c2cccc(S(=O)(=O)N3CCN(c4ccccc4)CC3)c2)c1	12.4	/	-6.4	-28.9*	1.6	0.6
Cc1ccc(-c2csc(NCCn3c(-c4ccncc4)nc4ccccc43)n2)cc1	22.7	-16.2	-2.7	-20.8*	-1.0	-0.3
CCOCCCNCc1ccc(OCc2ccccc2C)c(OC)c1	-11.1	-3.8	2.5	5.1	19.6*	4.2
O=C(CC1CC1)N[C@H]1CC[C@H](CCNS(=O)(=O)c2ccc(Cl)cc2)O[C@H]1CO	8.1	53.2*	11.1	-7.3	-0.4	2.6
CCN(CC)S(=O)(=O)c1cc(NC(=O)c2n[nH]c(=O)c3ccccc23)ccc1C	-13.4	-5.1	1.5	4.1	-3.4	0.1
O=C1CN(Cc2ccc(F)cc2)C[C@@H]2[C@H](c3ccc(Br)cc3)[C@H](CO)N12	/	-1.0	50.9	-0.8	5.2	/
CCOc1ccc(OCCC(=O)OCC(=O)c2c(N)n(CC(C)C)c(=O)n(C)c2=O)cc1	0.5	/	-15.7	-17.4*	/	-1.0
C[C@@H]1CN([C@H](C)CO)C(=O)c2cc(C3=CCCC3)cnc2O[C@@H]1CN(C)C(=O)c1cccnc1	20.6	11.2	14.1	4.2	-9.5	-4.7
Cc1nc2c(-c3ccc(F)cc3)c(C)[nH]n2c(=O)c1Cl	0.9	1.9	-15.7	-23.1*	12.0	1.8
C[C@@H]1CN([C@@H](C)CO)C(=O)c2cc(C#Cc3cccc(F)c3)cnc2O[C@@H]1CN(C)CC1CC1	15.7	-5.9	/	-4.4	/	/
CC(C)(Oc1ccc(Cl)cc1)C(=O)NCc1ccco1	122.8*	1.9	/	/	/	-2.2
COC(=O)c1cn(Cc2ccc(C(F)(F)F)cc2)cc(F)c1=O	102.6*	-0.9	-7.7	2.3	-1.6	3.0
CCN1C(=O)CC(Sc2ccccc2C(=O)O)C1=O (stereo not drawn)	159.1*	-3.2	/	/	/	-1.4
Cc1ccc(C(=O)N2CCN(Cc3ccccc3)CC2)o1	2.7	/	-2.5	4.1	-3.2	2.6
C[C@H](CO)N1C[C@H](C)[C@@H](CN(C)C(=O)CC2CC2)Oc2cc(-c3cccnc3)ccc2S1(=O)=O	7.7	8.3	-2.1	1.8	-3.8	-0.8
